Assay outcomes (PubChem)
Kir21 block: blocks the mouse Kir2.1 inward-rectifier potassium channel; P35561; HEK293-Kir2.1, FluxOR thallium flux fluorescence; stronger effect = lower value; B-score at 10 µM; actives 0.85% (n = 310,000); AID 1672;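 active means fluorescence ratio B-score at or below minus 3 SD of library scores, with starting-brightness B-score within 2 SD, cut at about -4.2 in these data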;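 further: channel flux triggered by added potassium and thallium sulfate stimulus; B-score of peak minus minimum fluorescence over baseline after thallium stimulus; more negative B-score means stronger Kir2.1 block with less thallium influx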
Target sequence (P35561 whole entry, looked up): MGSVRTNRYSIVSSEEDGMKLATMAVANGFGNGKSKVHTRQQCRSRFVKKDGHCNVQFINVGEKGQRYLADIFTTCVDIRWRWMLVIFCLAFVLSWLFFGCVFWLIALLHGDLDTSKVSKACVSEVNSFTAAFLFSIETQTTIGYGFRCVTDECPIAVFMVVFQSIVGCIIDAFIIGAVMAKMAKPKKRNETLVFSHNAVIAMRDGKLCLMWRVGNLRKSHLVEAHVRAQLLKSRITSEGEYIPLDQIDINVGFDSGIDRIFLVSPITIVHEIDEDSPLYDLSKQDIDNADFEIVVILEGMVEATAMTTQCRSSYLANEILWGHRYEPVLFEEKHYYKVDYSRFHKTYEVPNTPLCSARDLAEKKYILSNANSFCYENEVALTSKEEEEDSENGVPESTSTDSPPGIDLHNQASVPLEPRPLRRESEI
KCNK9 block: blocks the human KCNK9 two-pore domain potassium channel | Q9NPC2 | HEK293 KCNK9, FluxOR thallium flux fluorescence; stronger effect = lower value | B-score at 10 µM | actives 1.2% (n = 310,000) | AID 488922;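 active means ratio B-score over 3 SD below the library mean, with starting fluorescence within 5 SD of its mean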;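 further: negative B-score means less thallium flux so channel inhibition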
hERG rescue: compounds protecting human hERG from proarrhythmic drug block; Q12809; AID 1511; activation (rescue from dofetilide block), less the hit threshold, % at 10 µM; actives 0.51% (n = 310,000); CHO-hERG, FluxOR thallium flux, dofetilide IC70 present;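 active means activation above the mean of controls blocked by dofetilide plus 5 SD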;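 further: thallium influx through hERG after potassium depolarization seen as dye fluorescence rise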
KCNQ1 pot: potentiates or activates the human KCNQ1 potassium channel. P51787. CHO-K1 KCNQ1, thallium flux FluxOR fluorescence; stronger effect = higher value. B-score at 10 µM. actives 0.35% (n = 310,000). AID 2648;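 active means fluorescence ratio B-score, a plate-corrected score, at least three library SD, with initial intensity B-score within 5 SD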
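Schedule – 37 °C overnight plating, 90-min dark dye load, 20-min compound pretreatment · System – stable KCNQ1 CHO-K1 line · Probe or stimulus – thallium- and potassium-containing depolarizing buffer · Measured by – kinetic FluxOR fluorescence, 10 s baseline plus 110 s post-stimulus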
KCNK3 inh: human KCNK3 channel inhibition, primary screen; actives 0.84% (n = 340,000); CHO-KCNK3 thallium flux, FluxOR fluorescence; stronger effect = lower value; O14649; B-score at 10 µM;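 active means B-score under library mean minus 4 SD, starting fluorescence ratio at most library mean plus 5 SD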;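 further: more negative B-score means stronger inhibition of thallium flux through KCNK3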
KCNQ1 block: inhibitors of human KCNQ1 potassium channel. P51787. CHO-K1 KCNQ1, FluxOR thallium flux fluorescence; stronger effect = higher value. B-score at 10 µM. actives 1.3% (n = 310,000). AID 2642;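 active means compounds whose thallium flux B-score, printed positive for inhibition, exceeds three library SD while starting fluorescence stays within three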;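 further: channel opened by potassium depolarization with thallium stimulus after 20 min compound exposure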
KCNQ1 block val: confirmation of human KCNQ1 potassium channel inhibitors | shares compounds with KCNQ1 block | KCNQ1 cell line, FluxOR thallium flux fluorescence | inhibition, % at 10 µM | actives 93% (n = 1,600) | AID 588353;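 active means primary screen active, with duplicate mean exceeding buffer control mean plus 3 SD of buffer wells, cut at about 28% in these data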
CHO Tl flux: activity in parental CHO cells lacking KCNQ1; shares compounds with KCNQ1 block; fluorescence ratio (Tl flux) at 10 µM; actives 21% (n = 1,600); parental CHO-K1, FluxOR thallium flux fluorescence ratio; stronger effect = lower value; zero means no signal rise above baseline;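 active means mean of duplicate thallium-flux fluorescence ratios in parental host cells more than 5 SD below the buffer control mean, cut at about 0.38 in these data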;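 further: ratio is peak minus minimum fluorescence divided by baseline fluorescence; actives read low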
KCNQ1 ephys val: confirmation of human KCNQ1 potassium channel inhibitors by electrophysiology. shares compounds with KCNQ1 block. KCNQ1-CHO cells, automated patch clamp current. calls only at 10 µM. actives 20% (n = 490). AID 624120;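 active means KCNQ1 current drop exceeding 3 SD of negative control wells, seen in both duplicate runs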;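 further: steady state current during a 2 s step from -80 to +40 mV; negative values mean current inhibition and positive values mean potentiation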
KCNQ2 inh: KCNQ1 inhibitor that also blocks rat KCNQ2 channel; KCNQ2 cells, FluxOR thallium flux fluorescence; inhibition, % at 10 µM; shares compounds with KCNQ1 block; actives 71% (n = 1,600);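 active means mean percent inhibition of the KCNQ2 thallium signal more than 5 SD above the buffer-only control wells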;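 further: KCNQ2 expressed in CHO cells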
KCNQ1 KCNE1 spec: KCNQ1 inhibitor that also blocks human KCNQ1/KCNE1 channel; shares compounds with KCNQ1 block; KCNQ1/KCNE1 cells, FluxOR thallium flux fluorescence; inhibition, % at 10 µM; actives 77% (n = 1,600);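 active means mean percent inhibition of duplicate wells above the buffer-only control mean plus 3 SD of those controls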
A number is an active result; - = inactive; . = not tested or not shown; + = active, no number. Compounds with a hit are over-represented: about 3.8% of the library has one in this group of screens.

SMILES	Kir21 block	KCNK9 block	hERG rescue	KCNQ1 pot	KCNK3 inh	KCNQ1 block	KCNQ1 block val	CHO Tl flux	KCNQ2 inh	KCNQ1 KCNE1 spec	others
O=C(O)c1nn(-c2ccccc2)c(-c2ccccc2)c1C(=O)c1ccccc1	-	-	-	-	-	-	.	.	.	.
CCN(CC(=O)Nc1ccc(NC(C)=O)cc1)C(=O)CCN1C(=O)C2CC=CCC2C1=O (configuration not stated)	.	.	.	.	-	.	.	.	.	.
Cc1ccc(CNC(=S)NC2CCC(C(C)(C)C)CC2)cc1 (configuration not stated)	-	-	-	-	-	13	108.5	-	83.7%	80.0%	KCNQ1 ephys val=-
Cc1ccc(S(=O)(=O)NCc2ccco2)cc1C	-	-	-	-	-	-	.	.	.	.
Cc1cccc(NC(=O)C2CCN(S(=O)(=O)c3c(C)c(C)cc(C)c3C)CC2)n1	-	-	-	-	-	6	77.5	-	77.0%	177.0%
CCn1cc(CNC(=O)c2cc(COc3ccc(F)cc3Cl)on2)cn1	-	-	-	-	-	-	.	.	.	.
CC(NC(=O)Nc1ccc(Cl)c(Cl)c1)C(c1ccccc1)N1CCOCC1 (configuration not stated)	-	-	-	-	-	9	105.0	-	81.3%	79.0%	KCNQ1 ephys val=+
O=C(COC(=O)CSc1ccc(F)cc1)NC1CCCCCC1	.	.	.	.	-	.	.	.	.	.
O=C(Nc1ccc(OC(F)(F)F)cc1)Nc1cccnc1	-	-	-	-	-	6	40.5	-	-	-
CCC(C)(C)n1nnnc1C(c1cc(OC)c(OC)c(OC)c1)N1CCN(c2ccccc2)CC1 (configuration not stated)	-	-	-	-	-	-	.	.	.	.
COc1ccc(-c2nc(-c3ccccc3)c(-c3cccs3)[nH]2)cc1OC	-	-	-	-	-	-	.	.	.	.
O=C(Nc1ccccc1N1CCCCC1)c1ccccc1F	-	-	-	-	-	6	102.0	0.369	75.7%	143.5%
O=C1C2C(c3ccccc3)CC=CC2[C@H](c2cccc([N+](=O)[O-])c2)N1Cc1ccccc1 (some centres not stated)	-	-	-	-	-	-	.	.	.	.
O=c1c2c3c(sc2nc(NCCO)n1CCc1ccccc1)CCCCC3	-	-	-	-	-	6	67.0	-	91.7%	100.5%
Cc1cc(Cl)ccc1OC(C)C(=O)Nc1ccc(C(=O)Nc2ccccc2C(=O)O)cc1 (configuration not stated)	-	-	-	-	-	9	94.0	-	-	80.5%	KCNQ1 ephys val=-
Cc1ccc(-c2cc3ccccc3nc2N2CCCC2)cc1	-	-	-	-	-	12	117.5	-	86.7%	194.5%	KCNQ1 ephys val=-
CC(C)NC(=O)c1onc(CSc2ccc(C(C)C)cc2)c1C(=O)O	-	-	-	-	-	10	88.5	-	72.7%	41.5%
CN(CC(=O)Nc1ccc(F)cc1)C(=O)COC(=O)CCN1C(=O)C2CC=CCC2C1=O (configuration not stated)	-	-	-	-	-	-	.	.	.	.
Cc1ccc(NC(=O)CSc2ncnc3ccccc23)cc1S(=O)(=O)N1CCCCCC1	-	-	-	-	-	6	117.5	-	126.7%	106.5%	KCNQ1 ephys val=-
Cc1cccc[n+]1CCCCCCCCCC[n+]1ccccc1C	-	-	-	-	-	-	.	.	.	.
CCC1Sc2ccc(S(=O)(=O)Nc3ccc(OC)c(OC)c3)cc2NC1=O (configuration not stated)	-	-	-	-	-	7	80.0	-	69.0%	-
C=CCOc1ccc(/C=N/n2nnnc2N)cc1OC	-	-	-	-	-	-	.	.	.	.
